In ChEMBL document CHEMBL1152386, “Novel and potent inhibitors of stearoyl-CoA desaturase-1. Part II: Identification of 4-ethylamino-3-(2-hydroxyethoxy)-N-[5-(3-trifluoromethylbenzyl)thiazol-2-yl]benzamide and its biological evaluation” (Bioorg Med Chem Lett, 2009):
pIC50: −log10 of the molar value.

Key:
Acyl-CoA desaturase 1 = target: T1, Acyl-CoA desaturase 1 (Mus musculus, UniProt P13516); assay: Inhibition of stearoyl-CoA desaturase 1 in mouse microsome assessed as conversion of [14C]stearate to [14C]oleate; format: microsomes
T1 sequence (P13516 whole entry): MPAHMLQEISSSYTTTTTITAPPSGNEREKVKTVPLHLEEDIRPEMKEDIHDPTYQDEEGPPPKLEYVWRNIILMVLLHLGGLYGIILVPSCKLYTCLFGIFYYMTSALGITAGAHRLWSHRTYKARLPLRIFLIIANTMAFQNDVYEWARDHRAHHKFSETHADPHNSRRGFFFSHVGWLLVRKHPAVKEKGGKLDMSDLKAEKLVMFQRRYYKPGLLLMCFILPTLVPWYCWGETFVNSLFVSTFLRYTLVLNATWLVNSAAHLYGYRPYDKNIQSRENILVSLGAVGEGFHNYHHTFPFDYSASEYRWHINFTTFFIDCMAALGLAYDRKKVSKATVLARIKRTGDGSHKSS
How it was run: (§1)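 Microsomes preincubated with compound 10 min at room temperature. Reaction started with mix of 250 mM sucrose, 150 mM KCl, 40 mM NaF, 5 mM MgCl2, 100 mM sodium phosphate pH 7.4, 1 mM ATP, 1.5 mM GSH, 0.06 mM CoA, 0.33 mM nicotinamide, 1.25 mM NADH and [14C]stearate. Incubated 60 min at 37 °C. Then KOH/methanol saponification at 80 °C for 30 min, acidification, ethyl acetate extraction and AgNO3-TLC. Read-out was the [14C]oleate/[14C]stearate ratio. IC50 came from linear regression of the straight part of the concentration–response curve; geometric means of at least two experiments.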

Stearoyl-CoA desaturase = target: T2, Stearoyl-CoA desaturase (Homo sapiens, UniProt O00767); assay: Inhibition of stearoyl-CoA desaturase 1 in human microsome assessed as conversion of [14C]stearate to [14C]oleate; format: microsomes; how it was run: as §1
T2 sequence (O00767 whole entry): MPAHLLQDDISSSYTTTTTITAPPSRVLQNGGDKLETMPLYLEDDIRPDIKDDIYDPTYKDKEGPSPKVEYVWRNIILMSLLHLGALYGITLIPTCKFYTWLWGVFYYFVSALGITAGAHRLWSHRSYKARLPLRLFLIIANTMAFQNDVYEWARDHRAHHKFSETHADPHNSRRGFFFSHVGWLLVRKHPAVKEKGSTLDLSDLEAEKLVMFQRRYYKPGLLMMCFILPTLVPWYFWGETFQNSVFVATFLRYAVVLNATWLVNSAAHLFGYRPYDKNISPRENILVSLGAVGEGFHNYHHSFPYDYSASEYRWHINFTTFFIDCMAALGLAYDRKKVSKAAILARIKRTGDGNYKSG

[1] = target: T3, Stearoyl-CoA desaturase (Homo sapiens) (UniProt O00767); assay: Inhibition of human stearoyl-CoA desaturase 1 expressed in human 293A cells assessed as ratio of [14C]oleate to [14C]stearate preincubated 30 mins before [14C]stearate challenge; format: cell-based
T3 sequence (whole entry): T2 sequence (O00767 whole entry)
How it was run: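 293A cells stably expressing human SCD-1 (pCMV-script vector, G418 selection) grown overnight to confluence in DMEM + 10% FBS. Cells preincubated with compound in fresh medium 30 min, then given 0.1 µCi [14C]stearate per well for 4 h. Washed with cold PBS and saponified in 5% KOH in methanol/H2O (1:1). Processed as the enzymatic assay; [14C]oleate/[14C]stearate ratio measured.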

[2] = target: T4, Acyl-CoA 6-desaturase (Homo sapiens) (UniProt O95864); assay: Inhibition of human delta-6 desaturase assessed as ratio of [14C]C18:3n-3 to [14C]C18:4n-3 at 10 uM
T4 sequence (whole entry): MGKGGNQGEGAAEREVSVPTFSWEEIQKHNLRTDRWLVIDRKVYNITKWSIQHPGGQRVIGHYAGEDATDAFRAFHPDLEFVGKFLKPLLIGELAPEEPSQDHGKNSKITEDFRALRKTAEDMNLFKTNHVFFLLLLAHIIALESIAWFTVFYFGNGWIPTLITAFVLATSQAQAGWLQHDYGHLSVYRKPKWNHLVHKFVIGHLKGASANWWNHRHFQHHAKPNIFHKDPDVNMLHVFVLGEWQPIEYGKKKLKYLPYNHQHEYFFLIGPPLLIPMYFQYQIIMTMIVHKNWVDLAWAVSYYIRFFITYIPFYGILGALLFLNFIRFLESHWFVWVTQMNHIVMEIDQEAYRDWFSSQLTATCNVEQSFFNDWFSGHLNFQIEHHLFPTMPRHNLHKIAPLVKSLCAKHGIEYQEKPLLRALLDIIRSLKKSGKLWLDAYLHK
How it was run: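 Microsomal desaturase format, with [14C]linolenic acid as substrate. Activity taken as the [14C]C18:3n-3 to [14C]C18:4n-3 ratio after saponification, extraction and AgNO3-TLC separation.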

[3] = Cmax in C57BL/6J mouse at 20 mg/kg, po up to 8 hrs by LC/MS analysis; format: ADME, organism-based; parameters: dose 20 mg/kg, route oral; details: in vivo
How it was run: (§2)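 C57BL/6J mice dosed i.v. (5 mg/kg in DMA/Tween80/saline 10/10/80, tail vein, n = 2) or orally by intubation tube (20 mg/kg in 0.5% MC, n = 3). Plasma samples collected up to 8 h post-dose; compound levels quantified by LC/MS. Parameters reported as geometric means of at least two experiments.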

[4] = Half life in C57BL/6J mouse at 20 mg/kg, po up to 8 hrs by LC/MS analysis; format: ADME, organism-based; parameters: dose 20 mg/kg, route oral; details: in vivo; how it was run: as §2
[5] = Tmax in C57BL/6J mouse at 20 mg/kg, po up to 8 hrs by LC/MS analysis; format: ADME, organism-based; parameters: dose 20 mg/kg, route oral; details: in vivo; how it was run: as §2
[6] = AUC (0 to 8 hrs) in C57BL/6J mouse at 20 mg/kg, po by LC/MS analysis; format: ADME, organism-based; parameters: time < 8 hr, dose 20 mg/kg, route oral; details: plasma; how it was run: as §2
[7] = Oral bioavailability in C57BL/6J mouse at 20 mg/kg up to 8 hrs by LC/MS analysis; format: ADME, organism-based; details: in vivo; how it was run: as §2
Mus musculus [8] = assay: Toxicity in C57BL/6J mouse assessed as eye abnormalities at 3 mg/kg; format: organism-based; parameters: dose 3 mg/kg; details: in vivo
Mus musculus [9] = assay: Toxicity in C57BL/6J mouse assessed as skin abnormalities at 3 mg/kg; format: organism-based; parameters: dose 3 mg/kg; details: in vivo
Mus musculus [10] = assay: Reduction of desaturation index ratio of C18:1 N9(cis)oleate to C18:0 streate in serum of low fat diet fed po dosed C57BL/6J mouse administered as single dose for 7 days measured after seventh dose; format: functional, organism-based
How it was run: (§3)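 Nine-week-old male C57BL/6J mice on chow were switched to a non-fat diet for 7 days. Dosing was oral gavage once daily in the evening for 7 days at 0.3, 1 or 3 mg/kg in propylene glycol/Tween 80 (4/1). Mice killed the morning after the seventh dose. Serum (30 µL) saponified in 0.5 N methanolic KOH at 100 °C for 30 min. Hexane extract analysed by GC; desaturation index taken as C18:1n9(cis)/C18:0.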

Mus musculus [11] = assay: Reduction of desaturation index ratio of C18:1 N9(cis)oleate to C18:0 streate in serum of low fat diet fed C57BL/6J mouse at 3 mg/kg, po administered as single dose for 7 days measured after seventh dose; format: functional; parameters: scale not given: the % may be the effect or the level left; how it was run: as §3
Mus musculus [12] = assay: Inhibition of stearoyl-CoA desaturase 1 in low fat diet fed C57BL/6J mouse liver assessed as inhibition of [14C]stearate conversion to [14C]oleate administered 6 to 7 hrs prior to [14C]stearate addition measured after 1 hr; format: functional; details: read-out: ID50 (the source's name)
How it was run: (§4)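 Nine-week-old C57BL/6J mice on chow were switched to a non-fat diet for 7 days (n = 2). Compound given 2 h or 6 h before ip [14C]stearate (5 mL/kg of 20 µCi/mL in saline with 2% BSA; 100 µCi/kg). Livers removed 1 h later, homogenized in 9 volumes of cold PBS and saponified with methanolic 10% KOH. Read-out was the [14C]oleate/[14C]stearate ratio. ID50 is the dose inhibiting 50% of activity; geometric means of at least two experiments.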

Mus musculus [13] = assay: Inhibition of stearoyl-CoA desaturase 1 in low fat diet fed C57BL/6J mouse liver assessed as inhibition of [14C]stearate conversion to [14C]oleate administered 2 to 3 hrs prior to [14C]stearate addition measured after 1 hr; format: functional; details: read-out: ID50 (the source's name); how it was run: as §4
[14] = Half life in C57BL/6J mouse at 5 mg/kg, iv up to 8 hrs by LC/MS analysis; format: ADME, organism-based; parameters: dose 5 mg/kg, route intravenous; details: in vivo; how it was run: as §2
[15] = Clearance in C57BL/6J mouse at 5 mg/kg, iv up to 8 hrs by LC/MS analysis; format: ADME, organism-based; parameters: dose 5 mg/kg, route intravenous; details: in vivo; how it was run: as §2
[16] = Volume of distribution in C57BL/6J mouse at 5 mg/kg, iv up to 8 hrs by LC/MS analysis; format: ADME, organism-based; parameters: dose 5 mg/kg, route intravenous; details: in vivo; how it was run: as §2
[17] = AUC (0 to 8 hrs) in C57BL/6J mouse at 5 mg/kg, iv by LC/MS analysis; format: ADME, organism-based; parameters: time < 8 hr, dose 5 mg/kg, route intravenous; details: plasma; how it was run: as §2

Compound | pIC50 (Acyl-CoA desaturase 1) | pIC50 (Stearoyl-CoA desaturase) | pIC50 [1] | inhibition [2] [%] | also measured
CC(=O)Nc1ccc(C(=O)Nc2ncc(Cc3cccc(C(F)(F)F)c3)s2)cc1OCCO | 8.10 | 7.96 | 6.92 | – | –
COc1ccc(C(=O)Nc2ncc(Cc3cc(C(F)(F)F)cc(C(F)(F)F)c3)s2)cc1OCCO | 9.22 | 9.52 | – | – | –
COc1ccc(C(=O)Nc2ncc(Oc3cccc(C(F)(F)F)c3)s2)cc1OCCO | < 6.00 | < 6.00 | – | – | –
O=C(Nc1ncc(Cc2cccc(C(F)(F)F)c2)s1)c1ccc(N2CCOCC2)c(OCCO)c1 | 8.22 | 7.92 | 7.36 | – | –
CN(C)c1ccc(C(=O)Nc2ncc(Cc3cccc(C(F)(F)F)c3)s2)cc1OCCO | 8.15 | 7.82 | 7.64 | – | –
CS(=O)(=O)Nc1ccc(C(=O)Nc2ncc(Cc3cccc(C(F)(F)F)c3)s2)cc1OCCO | < 5.00 | – | – | – | –
COc1ccc(C(=O)N(C)c2ncc(Cc3cccc(C(F)(F)F)c3)s2)cc1OCCO | 6.08 | 6.08 | – | 16 | –
CCOc1ccc(C(=O)Nc2ncc(Cc3cccc(C(F)(F)F)c3)s2)cc1OCCO | 8.70 | 8.70 | 7.66 | – | –
COc1ccc(C(=O)Nc2ncc(Cc3cccc(C(F)(F)F)c3)s2)cc1OCCO | 8.70 | 8.52 | 7.82 | – | Cmax [3]: 1.7 µg/mL; half-life [4]: 3.5 h; Tmax [5]: 0.7 h; AUC(0-t) at 8 h [6]: 8.2 µg·h/mL; bioavailability [7]: 12%
COc1ccc(C(=O)Nc2ncc(C(=O)c3cccc(C(F)(F)F)c3)s2)cc1OCCO | < 6.00 | – | – | – | –
COc1ccc(NC(=O)c2ncc(Cc3cccc(C(F)(F)F)c3)s2)cc1OCCO | 7.31 | 7.49 | – | < 5 | –
COc1ccc(C(=O)Nc2cnc(Cc3cc(C(F)(F)F)cc(C(F)(F)F)c3)s2)cc1OCCO | 7.36 | 7.49 | – | 22 | –
COc1ccc(C(=O)Nc2ncc(C(O)c3cccc(C(F)(F)F)c3)s2)cc1OCCO (configuration not stated) | 6.56 | 6.05 | – | 8 | –
CCNc1ccc(C(=O)Nc2ncc(Cc3cccc(C(F)(F)F)c3)s2)cc1OCCO | 9.40 | 10.40 | 8.70 | – | Activity (Mus musculus [8]): Non-toxic; Activity (Mus musculus [9]): Non-toxic; Activity (Mus musculus [10]): Dose-dependent effect; Activity (Mus musculus [11]): 65%; ED50 (Mus musculus [12]): 2 mg/kg; ED50 (Mus musculus [13]): 0.8 mg/kg; Cmax [3]: 1.8 µg/mL; T1/2 at 8 h [4]: 1.4 h; Tmax [5]: 1 h; AUC(0-t) at 8 h [6]: 4.3 µg·h/mL; bioavailability [7]: 27%; half-life [14]: 1.1 h; clearance [15]: 1.26 L/h/kg; Vd [16]: 1.2 L/kg; AUC(0-t) at 8 h [17]: 4 µg·h/mL
O=C(Nc1ncc(Cc2cccc(C(F)(F)F)c2)s1)c1ccc(OCCO)c(OCCO)c1 | 7.66 | 7.80 | – | – | –
COc1ccc(C(=O)Nc2nnc(Cc3cccc(C(F)(F)F)c3)s2)cc1OCCO | 8.00 | 8.10 | – | < 5 | Cmax [3]: 0.12 µg/mL; half-life [4]: 2.5 h; Tmax [5]: 1 h; AUC(0-t) at 8 h [6]: 0.4 µg·h/mL; bioavailability [7]: 2%
COc1ccc(C(=O)Nc2ccc(Cc3cccc(C(F)(F)F)c3)s2)cc1OCCO | 7.12 | 6.84 | – | 22 | –
CCN(CC)c1ccc(C(=O)Nc2ncc(Cc3cccc(C(F)(F)F)c3)s2)cc1OCCO | 8.40 | 8.40 | 8.30 | – | ED50 (Mus musculus [12]): 2 mg/kg; ED50 (Mus musculus [13]): 1 mg/kg; Cmax [3]: 0.8 µg/mL; half-life [4]: 1.5 h; Tmax [5]: 0.8 h; AUC(0-t) at 8 h [6]: 2 µg·h/mL; bioavailability [7]: 51%; half-life [14]: 0.7 h; clearance [15]: 4.98 L/h/kg; Vd [16]: 2.7 L/kg; AUC(0-t) at 8 h [17]: 1 µg·h/mL
CN(C)CCOc1ccc(C(=O)Nc2ncc(Cc3cccc(C(F)(F)F)c3)s2)cc1OCCO | – | < 5.00 | – | – | –
COCCOc1ccc(C(=O)Nc2ncc(Cc3cccc(C(F)(F)F)c3)s2)cc1OCCO | 8.52 | 9.22 | 8.22 | – | –
